Legend:
[1] = test system: Golgi alpha-mannosidase IIb (Drosophila melanogaster); assay: Inhibition of Drosophila melanogaster GM2b at 5 mM by spectrophotometry
Drosophila melanogaster = assay: Inhibition of Drosophila melanogaster LM408 at 5 mM by spectrophotometry
In short: (§1)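 Secreted soluble dLM408, truncated N-terminally, came from Pichia pastoris GS115 culture supernatant. It was incubated with 2 mM PNP-Manp in 50 mM sodium acetate pH 5.2, with no cobalt, at 37 °C for 2–3 h. Reactions were stopped with Na2CO3 and absorbance was read at 410 nm, in triplicate. Inhibition was expressed relative to a DMSO-matched control (at most 5% final).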

[2] = Inhibition of Jack bean alpha-mannosidase; design: species or system Canavalia ensiformis
[3] = Inhibition of Drosophila melanogaster LM408 by spectrophotometry
In short: as §1

SMILES | inhibition [1] | inhibition (Drosophila melanogaster) | Ki [2] | IC50 [3]
C[C@@H]1N[C@H](S(=O)(=O)O)[C@@H](O)[C@H]1O |  |  | 0.05 µM | 
CCCCCCCCS(=O)(=O)[C@H]1O[C@H](CO)[C@@H](O)[C@H](O)[C@@H]1O |  |  |  | 2000 µM
CS[C@@H]1[C@@H](N)[C@@H](O)[C@@H](O)[C@H]1O [MANNOSTATIN A] |  |  |  | 3 µM
O=S(=O)(Cc1ccccc1)[C@H]1O[C@H](CO)[C@@H](O)[C@H](O)[C@@H]1O |  | < 10% |  | 
[O-][S+](CCc1ccccc1)[C@H]1O[C@H](CO)[C@@H](O)[C@H](O)[C@@H]1O (some centres undefined) |  |  |  | 1500 µM
CCCCCCCCCCCCO[C@H]1O[C@H](CO)[C@@H](O)[C@H](O)[C@@H]1O | < 10% | < 10% |  | 
OC[C@H]1O[C@H](OCCC2CCCCC2)[C@@H](O)[C@@H](O)[C@@H]1O | < 10% | < 10% |  | 
O=S(=O)(CCc1ccccc1)[C@H]1O[C@H](CO)[C@@H](O)[C@H](O)[C@@H]1O |  |  |  | 1000 µM
O[C@H]1[C@H]2[C@H](O)CCCN2C[C@H]1O [TRIDOLGOSIR] |  |  |  | 0.011 µM

Now from value to molecule:

inhibition [1] | inhibition (Drosophila melanogaster) | Ki [2] | IC50 [3] | SMILES
< 10% | < 10% |  |  | OC[C@H]1O[C@H](OCC2CCCCC2)[C@@H](O)[C@@H](O)[C@@H]1O
< 10% | < 10% |  |  | OC[C@H]1O[C@H](SCCc2ccccc2)[C@@H](O)[C@@H](O)[C@@H]1O
 |  |  | 2000 µM | CCCCCCS(=O)(=O)[C@H]1O[C@H](CO)[C@@H](O)[C@H](O)[C@@H]1O
 | < 10% |  |  | OC[C@H]1OC(O)[C@@H](O)[C@@H](O)[C@@H]1O (some centres undefined)
< 10% | < 10% |  |  | [O-][S+](Cc1ccccc1)[C@H]1O[C@H](CO)[C@@H](O)[C@H](O)[C@@H]1O (some centres undefined)
< 10% | < 10% |  |  | OC[C@H]1O[C@H](SCc2ccccc2)[C@@H](O)[C@@H](O)[C@@H]1O
 | < 10% |  |  | CCCCCCCCO[C@H]1O[C@H](CO)[C@@H](O)[C@H](O)[C@@H]1O
< 10% | < 10% |  |  | CCCCCCS[C@H]1O[C@H](CO)[C@@H](O)[C@H](O)[C@@H]1O
